Assay results from different studies.
PIK3CA H1047L: Phosphatidylinositol 4,5-bisphosphate 3-kinase catalytic subunit alpha isoform (PIK3CA, Homo sapiens, UniProt P42336, H1047L)
PIK3CA H1047Y: Phosphatidylinositol 4,5-bisphosphate 3-kinase catalytic subunit alpha isoform (PIK3CA, Homo sapiens, UniProt P42336, H1047Y)
PIK3CA I800L: Phosphatidylinositol 4,5-bisphosphate 3-kinase catalytic subunit alpha isoform (PIK3CA, Homo sapiens, UniProt P42336, I800L)
PIK3CA: Phosphatidylinositol 4,5-bisphosphate 3-kinase catalytic subunit alpha isoform (PIK3CA, Homo sapiens, UniProt P42336)
PIK3CA E542K: Phosphatidylinositol 4,5-bisphosphate 3-kinase catalytic subunit alpha isoform (PIK3CA, Homo sapiens, UniProt P42336, E542K)
PIK3CA E545K: Phosphatidylinositol 4,5-bisphosphate 3-kinase catalytic subunit alpha isoform (PIK3CA, Homo sapiens, UniProt P42336, E545K)
PIK3CA Q546K: Phosphatidylinositol 4,5-bisphosphate 3-kinase catalytic subunit alpha isoform (PIK3CA, Homo sapiens, UniProt P42336, Q546K)
PIK3CA C420R: Phosphatidylinositol 4,5-bisphosphate 3-kinase catalytic subunit alpha isoform (PIK3CA, Homo sapiens, UniProt P42336, C420R)
PIK3CA E545A: Phosphatidylinositol 4,5-bisphosphate 3-kinase catalytic subunit alpha isoform (PIK3CA, Homo sapiens, UniProt P42336, E545A)

SMILES | target | read-out | method | tested at | remaining binding [%]
CSc1cccnc1N1CCN(Cc2nc3ccccc3[nH]2)CC1 | PIK3CA H1047L | cell-free assay | competition with immobilised ligand | 1 µM | 87
CN(C)c1ncc(F)c(-c2cnn3ncccc23)n1 | PIK3CA H1047Y | binding |  | 1 µM | 100
COc1cnc(Nc2cccc(S(N)(=O)=O)c2)nc1N1CCN(c2ccccc2)C(=O)C1 | PIK3CA I800L | binding | competition with immobilised ligand | 1 µM | 59
c1cncc(-c2cccc(Nc3nccc(NC4CCCCC4)n3)c2)c1 | PIK3CA | binding | competition with immobilised ligand | 10 µM | 100
COc1ncc2cc3ccccc3nc2c1C#N | PIK3CA E542K | cell-free assay | competition with immobilised ligand | 5 µM | 100
COc1cc(-c2cn(C3CCc4c(F)cccc4N(CC(F)(F)F)C3=O)nn2)ccc1-n1cnc(C)c1 (centres unmarked) | PIK3CA E545K | cell-free assay | competition with immobilised ligand | 1 µM | 70
C[C@@H]1CCN(c2nccc(-c3cnn4ncccc34)n2)C1 | Phosphatidylinositol 4,5-bisphosphate 3-kinase catalytic subunit alpha isoform (PIK3CA, Homo sapiens, UniProt P42336, M1043I) | binding |  | 1 µM | 98
CN1CCN(c2ccc(Nc3nccc(-c4ccccc4)n3)cc2C(F)(F)F)CC1 | PIK3CA H1047Y | binding |  | 10 µM | 90
O=C(N1CCS(=O)(=O)CC1)N1C[C@H](c2ccc(OC(F)(F)F)cc2)C[C@H](c2nc(C3CC3)no2)C1 | PIK3CA Q546K | cell-free assay | competition with immobilised ligand | 1 µM | 83
CC(C)(C)c1ccc(-c2nc(CBr)nn2-c2cccc(O)c2)cc1 | PIK3CA | cell-free assay | competition with immobilised ligand | 10 µM | 80
Cc1cnc(Nc2ccc(C(=O)N3CCC(N4CCCC4)CC3)cc2)nc1-c1cc2ccccc2s1 | PIK3CA C420R | binding | competition with immobilised ligand | 1 µM | 83
CCN1CCN(Cc2ccc(C(=O)Nc3ccc(C)c(Oc4ccc5c(c4)CC(=O)N5)c3)cc2C(F)(F)F)CC1 | PIK3CA E545A | binding | competition with immobilised ligand | 1 µM | 71
CNC(=O)[C@@H]1CC[C@@H](n2c(-c3ccc4cnccc4c3)nc3ccc(C(=O)NCc4cccc(C(N)=O)c4)cc32)C1 | PIK3CA I800L | binding | competition with immobilised ligand | 1 µM | 85
CN(C)c1nccc(-c2cnn3ncccc23)n1 | PIK3CA C420R | binding |  | 1 µM | 100
O=C(NCCCC1CCCCC1)c1ccc(CNC(=O)c2cnn(-c3ccccc3)c2C(F)(F)F)cc1 | PIK3CA H1047L | cell-free assay | competition with immobilised ligand | 0.1 µM | 86
CC1CCCN1c1nccc(-c2cnn3ncccc23)n1 (centres unmarked) | PIK3CA E545K | binding |  | 1 µM | 100
C=CC(=O)N1CCC(C(=O)NCC(=O)N2CCN(c3nc(-c4cnc(N)nc4C(F)F)nc(N4CCOCC4)n3)CC2)CC1 | PIK3CA E542K | binding | competition with immobilised ligand | 1 µM | 0
CS(=O)(=O)CCNCc1ccc(-c2ccc3ncnc(Nc4ccc(OCc5cccc(F)c5)c(Cl)c4)c3c2)o1 | PIK3CA | cell-free assay | competition with immobilised ligand | 0.1 µM | 98
CN1CCN(c2ccc(Nc3nccc(-c4cccc([N+](=O)[O-])c4)n3)cc2C(F)(F)F)CC1 | PIK3CA E542K | binding |  | 10 µM | 36

SMILES | target | read-out | method | tested at | remaining binding [%]
COc1cnc(Nc2cccc(S(N)(=O)=O)c2)nc1N1CCN(c2ccccc2)CC1 | PIK3CA Q546K | binding | competition with immobilised ligand | 1 µM | 70
O=C(c1ccc(Nc2ncc(Cl)c(-c3cc4ccccc4s3)n2)cc1)N1CCC(N2CCCC2)CC1 | PIK3CA Q546K | binding | competition with immobilised ligand | 1 µM | 90
CN(C)c1nccc(-c2cnc3ncccn23)n1 | PIK3CA E545A | binding |  | 1 µM | 90
O=C(NCCCN1CCOCC1)c1ccc(Nc2nccc(-c3cc4ccccc4s3)n2)cc1 | PIK3CA Q546K | binding | competition with immobilised ligand | 1 µM | 81
Nc1cnc(N2CCc3cc(S(=O)(=O)Nc4c(F)cc(Cl)cc4F)cc(N4CCCC4=O)c32)nc1 | PIK3CA | cell-free assay | competition with immobilised ligand | 1 µM | 76
CN(c1nccc(-c2cnn3ncccc23)n1)C1CC1 | PIK3CA E545K | binding |  | 1 µM | 100
O=C(Nc1c[nH]nc1C(=O)NC1CCNCC1)c1cc(F)cc(F)c1 | PIK3CA | binding | competition with immobilised ligand | 1 µM | 100
N[C@@H]1CCN(c2nccc(-c3cnn4ncccc34)n2)C1 | PIK3CA H1047Y | binding |  | 1 µM | 91
O=C(c1ccc(Nc2ncc(Cl)c(-c3ccc(Cl)s3)n2)cc1)N1CCC(N2CCCC2)CC1 | PIK3CA E542K | binding | competition with immobilised ligand | 1 µM | 100
c1ccc(N2CCN(Cc3nc4ccccc4[nH]3)CC2)nc1 | PIK3CA Q546K | cell-free assay | competition with immobilised ligand | 1 µM | 100
C[C@@H](c1ccc(-n2cnc3c(N)ncnc32)cc1)N1CCc2nn(C)c(Cc3ccccc3)c2C1=O | PIK3CA I800L | binding | competition with immobilised ligand | 0.1 µM | 71
CCCOc1ccc([C@H]2[C@H](C(=O)O)[C@@H](c3ccc4c(c3)OCO4)CN2CC(=O)Nc2c(CC)cccc2CC)cc1 | PIK3CA | cell-free assay | competition with immobilised ligand | 1 µM | 80
O=C(NCC1CCOCC1)c1n[nH]cc1NC(=O)c1c(F)cccc1F | PIK3CA E545K | binding | competition with immobilised ligand | 1 µM | 75
CN(CCCC(F)(F)F)c1nccc(-c2cnn3ncccc23)n1 | PIK3CA H1047Y | binding |  | 1 µM | 100
Nc1ncc2c(n1)-c1c([nH]c3ccc(C#CC4CC4)cc13)CCCC2 | PIK3CA C420R | binding | competition with immobilised ligand | 1 µM | 86
O=C(NCCCN1CCOCC1)c1ccc(Nc2ncc(Cl)c(-c3ccc(Cl)s3)n2)cc1 | PIK3CA I800L | binding | competition with immobilised ligand | 1 µM | 85
COc1cc(-c2cn(C3CCc4ccccc4N(CC(F)(F)F)C3=O)nn2)ccc1-n1ccc(C)n1 (centres unmarked) | PIK3CA I800L | cell-free assay | competition with immobilised ligand | 1 µM | 76
O=C(c1ccc(Nc2nccc(-c3cc4ccccc4s3)n2)cc1)N1CCC(N2CCCC2)CC1 | PIK3CA C420R | binding | competition with immobilised ligand | 1 µM | 88
Cc1c(-c2ccccc2)oc2c(C(=O)OCCN3CCCCC3)cccc2c1=O | PIK3CA | cell-free assay | competition with immobilised ligand | 10 µM | 100
